# Source: ChEMBL document CHEMBL4428060 (J Med Chem, 2016)
# pEC50, pIC50, pKi: −log10 of the molar value. The source made the active and inactive calls. The calls are words filed in the database; no cut-off is given here.
# Legend:
# [1] = species on record: Homo sapiens; assay: Selectivity ratio of Ki for human dopamine D2L receptor to Ki for human dopamine D3 receptor expressed in HEK293 cell membranes; assay type: cell-based
# Outline: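 Competition binding on membranes from HEK293 cells stably expressing human D2LR or D3R; 10 μg protein per tube in EBSS with 0.2 mM sodium metabisulfite, [3H]N-methylspiperone 0.4 nM final, 1 h at room temperature, GF/B filtration, scintillation counting.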
# [2] = biological target: T1, 5-hydroxytryptamine receptor 1A (Homo sapiens) (UniProt P08908); assay: (§1) Agonist activity at 5-HT1A receptor (unknown origin) by [35S]GTPgammaS binding assay; assay type: functional; set-up: concentration or dose not given beside the values
# T1 sequence (whole entry): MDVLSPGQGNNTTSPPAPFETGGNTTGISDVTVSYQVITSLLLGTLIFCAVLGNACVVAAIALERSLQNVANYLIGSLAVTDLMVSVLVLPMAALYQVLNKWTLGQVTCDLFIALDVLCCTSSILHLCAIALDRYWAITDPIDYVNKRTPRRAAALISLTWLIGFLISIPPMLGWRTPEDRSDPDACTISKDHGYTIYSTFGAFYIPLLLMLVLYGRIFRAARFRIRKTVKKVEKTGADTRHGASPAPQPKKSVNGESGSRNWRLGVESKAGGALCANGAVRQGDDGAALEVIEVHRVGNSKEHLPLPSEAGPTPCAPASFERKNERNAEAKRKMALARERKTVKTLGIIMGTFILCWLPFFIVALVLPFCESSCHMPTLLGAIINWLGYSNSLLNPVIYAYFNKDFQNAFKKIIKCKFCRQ
# [3] = biological target: T2, D(3) dopamine receptor (Homo sapiens, UniProt P35462); assay: Agonist activity at human dopamine D3 receptor expressed in CHO cells assessed as stimulation of mitogenesis incubated for 16 hrs in presence of [3H]thymidine by scintillation spectrometric analysis; assay type: cell-based; set-up: concentration or dose not given beside the values
# [4] = species on record: Homo sapiens; assay: Selectivity ratio of Ki for human dopamine D4.4 receptor to Ki for human dopamine D2L receptor expressed in HEK293 cell membranes; assay type: cell-based
# [5] = biological target: T3, 5-hydroxytryptamine receptor 1A (Homo sapiens, UniProt P08908); assay: as §1; assay type: functional
# T3 sequence (P08908 whole entry): T1 sequence (whole entry)
# [6] = biological target: D(2) dopamine receptor (Homo sapiens, UniProt P14416); assay: Displacement of [3H]N-methylspiperone from human dopamine D2L receptor expressed in HEK293 cell membranes incubated for 1 hr by liquid scintillation counting analysis
# Outline: (§2)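 Membranes from HEK293 cells stably expressing human D2LR, D3R or D4.4R, 10 μg protein (D2LR, D3R) or 20 μg (D4.4R) per tube, in EBSS pH 7.4 with 0.2 mM sodium metabisulfite. [3H]N-methylspiperone 0.4 nM final. 13 half-log dilutions, 100 μM–100 pM or 10 μM–10 pM final. 10 μM butaclamol defined nonspecific binding. Triplicates, 1 h at room temperature, GF/B filtration. Ki by Cheng-Prusoff from IC50, at least three independent experiments.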
# [7] = biological target: 5-hydroxytryptamine receptor 2A (Homo sapiens, UniProt P28223); assay: Displacement of [125I]DOI from 5-HT2A receptor (unknown origin)
# [8] = biological target: T2, D(3) dopamine receptor; assay: Displacement of [3H]N-methylspiperone from human dopamine D3 receptor expressed in HEK293 cell membranes incubated for 1 hr by liquid scintillation counting analysis; outline: as §2
# [9] = biological target: T2, D(3) dopamine receptor; assay: Antagonist activity at human dopamine D3 receptor expressed in CHO cells assessed as inhibition of quinpirole-stimulated mitogenesis incubated for 16 hrs in presence of [3H]thymidine by scintillation spectrometric analysis; assay type: cell-based
# [10] = biological target: T4, D(4) dopamine receptor (Homo sapiens, UniProt P21917); assay: Displacement of [3H]N-methylspiperone from human dopamine D4.4 receptor expressed in HEK293 cell membranes incubated for 1 hr by liquid scintillation counting analysis; outline: as §2
# T4 sequence (P21917 whole entry): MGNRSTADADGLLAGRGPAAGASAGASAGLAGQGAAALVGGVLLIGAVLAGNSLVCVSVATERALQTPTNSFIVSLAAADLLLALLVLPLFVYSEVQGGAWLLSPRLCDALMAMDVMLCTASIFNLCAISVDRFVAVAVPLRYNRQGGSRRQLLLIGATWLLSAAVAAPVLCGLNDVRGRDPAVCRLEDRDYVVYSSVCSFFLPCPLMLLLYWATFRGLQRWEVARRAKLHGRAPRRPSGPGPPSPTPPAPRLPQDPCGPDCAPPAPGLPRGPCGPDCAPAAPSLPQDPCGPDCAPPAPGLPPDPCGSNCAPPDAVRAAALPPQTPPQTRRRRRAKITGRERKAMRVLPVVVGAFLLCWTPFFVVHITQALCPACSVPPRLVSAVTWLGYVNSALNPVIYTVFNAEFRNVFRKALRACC
# [11] = biological target: T3, 5-hydroxytryptamine receptor 1A; assay: Displacement of [3H]-8-OH-DPAT from 5-HT1A receptor (unknown origin)
# [12] = biological target: T5, 5-hydroxytryptamine receptor 2C (Homo sapiens, UniProt P28335); assay: Displacement of [125I]DOI from 5-HT2C receptor (unknown origin)
# T5 sequence (P28335 whole entry): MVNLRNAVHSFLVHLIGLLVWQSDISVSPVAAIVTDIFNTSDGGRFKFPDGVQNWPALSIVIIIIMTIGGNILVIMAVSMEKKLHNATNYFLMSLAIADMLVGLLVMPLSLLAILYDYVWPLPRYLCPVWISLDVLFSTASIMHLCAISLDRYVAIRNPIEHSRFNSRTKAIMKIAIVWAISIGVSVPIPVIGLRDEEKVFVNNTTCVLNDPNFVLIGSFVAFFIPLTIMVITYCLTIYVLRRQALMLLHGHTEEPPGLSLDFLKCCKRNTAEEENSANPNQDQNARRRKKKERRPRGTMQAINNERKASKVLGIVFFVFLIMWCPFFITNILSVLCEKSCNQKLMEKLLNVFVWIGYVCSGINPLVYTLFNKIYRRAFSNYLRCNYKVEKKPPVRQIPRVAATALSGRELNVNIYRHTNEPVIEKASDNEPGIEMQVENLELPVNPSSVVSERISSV
# [13] = species on record: Homo sapiens; assay: Selectivity ratio of Ki for human dopamine D4.4 receptor to Ki for human dopamine D3 receptor expressed in HEK293 cell membranes; assay type: cell-based
# [14] = test system: Mus musculus; assay: Protection against oxycodone-induced hyperactivity in C57BL/6J mouse at 5 and 15 mg/kg, ip on day 1 followed by 5 and 15 mg/kg, ip pre-treated 15 mins before oxycodone challenge on day 2; assay type: functional, organism-based
# [15] = Toxicity in C57BL/6J mouse assessed as effect on basal locomotor activity at 5 to 15 mg/kg, ip measured every 20 mins for 2 hrs on day 1; assay type: organism-based; settings: in vivo
# [16] = test system: Mus musculus; assay: Protection against oxycodone-induced locomotor sensitization in C57BL/6J mouse at 5 and 15 mg/kg, ip on day 1 followed by 5 and 15 mg/kg, ip pre-treated 15 mins before oxycodone challenge on day 2; assay type: functional, organism-based
# [17] = Metabolic stability in mouse liver microsomes assessed as compound remaining at 10 uM measured for 1 hr in presence of NADPH by LC/MS/MS analysis; assay type: ADME, Microsome; settings: read-out: Stability
# Outline: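 Mouse liver microsomes 0.5 mg/mL in 100 mM potassium phosphate, pH 7.4, with NADPH regenerating system; compound 10 μM final. Testosterone as phase I positive control. Disappearance over time by LC/MS/MS; triplicate sampling.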
# [18] = Toxicity in Long-Evans rat assessed as induction of conditioned place preference at 15 mg/kg, ip; assay type: organism-based; settings: in vivo
# Outline: (§3)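 Rat CPP in 3-chamber apparatus; animals with preconditioning bias ≥200 s excluded. Alternating conditioning: oxycodone 3 mg/kg i.p. ×2 and saline ×2, counterbalanced, 40 min confinement; pretreatment saline or 5, 15 mg/kg i.p. 15 min before oxycodone. Home-cage oxycodone 3 mg/kg i.p. twice daily for four days. Drug-alone group: 15 mg/kg paired versus saline. Test 24 h later, 15 min; score = drug- minus saline-paired time; one-way ANOVA.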
# [19] = biological target: Kappa-type opioid receptor (Homo sapiens) (UniProt P41145); assay: Binding affinity to kappa opioid receptor (unknown origin) at 10 uM
# [20] = test system: Rattus norvegicus; assay: Protection against oxycodone-induced conditioned place preference in ip dosed Long-Evans rat pretreated with compound 15 mins prior to oxycodone injection; assay type: functional, organism-based; outline: as §3
# [21] = test system: Mus musculus; assay: Protection against oxycodone prime-induced locomotor sensitization in C57BL/6J mouse at 5 and 15 mg/kg, ip on day 1 followed by 5 and 15 mg/kg, ip pre-treated 15 mins before oxycodone challenge on day 2 followed by 72 hrs drug withdrawal before 4 mg/kg oxycodone injection on day 9; assay type: functional, organism-based
# [22] = biological target: Delta-type opioid receptor (Homo sapiens) (UniProt P41143); assay: Binding affinity to delta opioid receptor (unknown origin) at 10 uM
# [23] = biological target: Mu-type opioid receptor (Homo sapiens) (UniProt P35372); assay: Binding affinity to mu opioid receptor (unknown origin) at 10 uM
# Mu-type opioid receptor (Homo sapiens), sequence (P35372 whole entry): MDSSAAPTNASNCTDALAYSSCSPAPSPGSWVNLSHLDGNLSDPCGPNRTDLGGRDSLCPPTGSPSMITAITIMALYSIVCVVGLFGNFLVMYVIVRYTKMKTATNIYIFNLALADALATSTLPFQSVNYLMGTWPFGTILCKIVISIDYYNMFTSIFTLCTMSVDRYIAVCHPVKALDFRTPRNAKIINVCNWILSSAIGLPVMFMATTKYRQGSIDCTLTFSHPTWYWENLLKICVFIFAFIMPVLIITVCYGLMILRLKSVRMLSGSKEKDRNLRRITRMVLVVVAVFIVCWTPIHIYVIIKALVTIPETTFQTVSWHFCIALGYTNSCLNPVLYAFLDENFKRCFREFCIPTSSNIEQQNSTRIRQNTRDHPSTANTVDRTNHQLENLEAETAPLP
# T2 sequence (P35462 whole entry): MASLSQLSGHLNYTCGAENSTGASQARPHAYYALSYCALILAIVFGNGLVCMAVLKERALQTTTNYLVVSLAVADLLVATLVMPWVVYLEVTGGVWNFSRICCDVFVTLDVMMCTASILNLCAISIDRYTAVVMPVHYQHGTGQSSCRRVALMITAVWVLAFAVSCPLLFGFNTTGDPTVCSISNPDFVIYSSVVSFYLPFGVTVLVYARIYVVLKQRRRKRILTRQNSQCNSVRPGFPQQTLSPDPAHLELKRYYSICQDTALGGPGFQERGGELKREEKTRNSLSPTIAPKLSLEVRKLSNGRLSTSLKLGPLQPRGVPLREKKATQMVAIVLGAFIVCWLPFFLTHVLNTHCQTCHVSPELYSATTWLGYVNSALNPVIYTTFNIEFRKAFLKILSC
# D(2) dopamine receptor, sequence (P14416 whole entry): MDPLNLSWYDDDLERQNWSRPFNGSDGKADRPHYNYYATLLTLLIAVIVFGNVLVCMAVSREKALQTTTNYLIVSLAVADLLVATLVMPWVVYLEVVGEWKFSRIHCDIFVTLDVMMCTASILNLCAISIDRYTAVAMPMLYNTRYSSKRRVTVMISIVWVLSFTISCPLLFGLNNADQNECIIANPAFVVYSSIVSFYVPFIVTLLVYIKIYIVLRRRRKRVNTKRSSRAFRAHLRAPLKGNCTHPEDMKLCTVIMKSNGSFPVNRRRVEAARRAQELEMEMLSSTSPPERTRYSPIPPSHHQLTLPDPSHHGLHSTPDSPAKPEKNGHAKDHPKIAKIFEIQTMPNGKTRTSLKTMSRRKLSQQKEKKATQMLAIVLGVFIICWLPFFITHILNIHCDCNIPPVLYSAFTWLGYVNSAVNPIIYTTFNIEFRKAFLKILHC
# 5-hydroxytryptamine receptor 2A, sequence (P28223 whole entry): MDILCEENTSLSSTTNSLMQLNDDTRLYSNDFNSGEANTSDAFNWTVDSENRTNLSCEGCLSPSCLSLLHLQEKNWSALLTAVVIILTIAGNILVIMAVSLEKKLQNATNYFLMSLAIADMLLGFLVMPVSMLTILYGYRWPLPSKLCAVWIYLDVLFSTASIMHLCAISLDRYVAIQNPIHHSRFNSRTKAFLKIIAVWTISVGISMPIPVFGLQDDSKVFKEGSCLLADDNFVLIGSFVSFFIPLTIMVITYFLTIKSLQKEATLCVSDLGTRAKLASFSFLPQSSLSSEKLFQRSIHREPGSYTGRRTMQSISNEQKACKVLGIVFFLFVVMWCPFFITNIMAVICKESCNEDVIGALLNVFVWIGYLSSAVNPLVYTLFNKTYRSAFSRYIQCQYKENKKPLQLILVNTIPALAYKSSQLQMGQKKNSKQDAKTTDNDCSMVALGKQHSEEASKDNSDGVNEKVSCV
# Kappa-type opioid receptor (Homo sapiens), sequence (P41145 whole entry): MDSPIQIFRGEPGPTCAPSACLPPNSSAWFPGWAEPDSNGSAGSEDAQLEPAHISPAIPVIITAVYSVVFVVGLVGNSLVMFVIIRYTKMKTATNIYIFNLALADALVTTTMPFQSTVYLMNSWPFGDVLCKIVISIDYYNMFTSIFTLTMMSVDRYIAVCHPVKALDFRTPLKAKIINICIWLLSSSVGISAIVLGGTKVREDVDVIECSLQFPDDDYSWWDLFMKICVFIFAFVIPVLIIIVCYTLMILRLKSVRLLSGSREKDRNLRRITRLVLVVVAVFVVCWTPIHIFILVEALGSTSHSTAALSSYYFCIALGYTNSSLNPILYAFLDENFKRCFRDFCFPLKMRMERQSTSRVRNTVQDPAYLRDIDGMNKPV
# Delta-type opioid receptor (Homo sapiens), sequence (P41143 whole entry): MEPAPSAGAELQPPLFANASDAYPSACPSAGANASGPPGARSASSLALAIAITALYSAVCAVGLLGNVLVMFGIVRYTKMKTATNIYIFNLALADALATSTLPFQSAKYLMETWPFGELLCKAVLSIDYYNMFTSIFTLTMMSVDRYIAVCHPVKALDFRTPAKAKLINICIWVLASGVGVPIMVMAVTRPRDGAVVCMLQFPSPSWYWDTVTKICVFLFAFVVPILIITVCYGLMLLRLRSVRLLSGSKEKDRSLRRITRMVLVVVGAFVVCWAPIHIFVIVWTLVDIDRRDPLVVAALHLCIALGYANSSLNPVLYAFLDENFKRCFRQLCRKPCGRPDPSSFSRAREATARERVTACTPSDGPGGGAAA
compound,measurement,setting,value
CCc1cccc(N2CCN(CCCCNC(=O)c3cn4ccccc4n3)CC2)c1Cl,Ratio Ki,[1],17
CCc1cccc(N2CCN(CCCCNC(=O)c3cc4ccccc4o3)CC2)c1Cl,Activity,[2],99.4%
same,Activity,[3],31.2%
same,Ratio Ki,[1],41
CCc1cccc(N2CCNCC2)c1Cl,Ratio Ki,[4],2.3
same,Activity,[2],90.1%
same,pEC50,[5],7.11
same,pKi,[6],6.86
same,pKi,[7],8.15
same,pKi,[8],7.51
same,pIC50,[9],< 5.00
same,Activity,[3],64.7%
same,pEC50,[3],7.75
same,pKi,[10],6.50
same,pKi,[11],7.15
same,pKi,[12],8.27
same,Ratio Ki,[1],4.5
same,Ratio Ki,[13],10
CCc1cccc(N2CCN(CCCCNC(=O)c3c(C)nc4sccn34)CC2)c1Cl,pKi,[6],8.33
same,pKi,[8],9.03
same,pKi,[10],6.84
same,Ratio Ki,[1],5
CCc1cccc(N2CCN(CCC(O)CNC(=O)c3cc4ccccc4[nH]3)CC2)c1Cl (stereo not drawn),Ratio Ki,[1],34
CCc1c[nH]c(C(=O)NCCCCN2CCN(c3cccc(CC)c3Cl)CC2)n1,Ratio Ki,[1],11
CCc1cccc(N2CCN(CCCCNC(=O)c3cc4ccccc4[nH]3)CC2)c1Cl,Activity,[2],94.3%
same,Activity,[3],42.3%
same,Ratio Ki,[1],39
CCc1cc(Cl)c(OC)c(N2CCN(CC(O)CCNC(=O)c3cc4ccccc4[nH]3)CC2)c1 (stereo not drawn),Activity,[14],Active
same,Activity,[15],Non-Toxic
same,Activity,[16],Active
same,"remaining at 1 h, 10 µM",[17],> 80%
same,Activity,[18],Non-Toxic
same,Activity,[19],inactive
same,Activity,[3],6.7%
same,pEC50,[3],< 5.08
same,Activity,[20],Dose-dependent effect
same,pKi,[10],4.86
same,Activity,[21],Active
same,Activity,[22],inactive
same,Activity,[23],inactive
CCCCN1CCN(c2cccc(CC)c2Cl)CC1,Ratio Ki,[4],22
same,Activity,[2],90.8%
same,pEC50,[5],7.32
same,pKi,[6],8.53
same,pKi,[7],7.28
same,pKi,[8],9.44
same,pIC50,[9],7.20
same,Activity,[3],29.1%
same,pEC50,[3],6.23
same,pKi,[10],7.19
same,pKi,[11],7.43
same,pKi,[12],6.65
same,Ratio Ki,[1],8.1
same,Ratio Ki,[13],179
CCc1cccc(N2CCN(CC(O)CCNC(=O)c3cc4ccccc4o3)CC2)c1Cl (stereo not drawn),Activity,[2],101%
same,Activity,[3],22.3%
same,Ratio Ki,[1],166
CCc1cccc(N2CCN(CCCCNC(=O)c3nc(C)c[nH]3)CC2)c1Cl,Ratio Ki,[1],20
